Measurements from different studies.
Lines come from different studies, so protocols differ.
rep main protease: Replicase polyprotein 1ab, main protease (rep, Severe acute respiratory syndrome coronavirus 2, UniProt P0DTD1)
MAL12: Alpha-glucosidase MAL12 (MAL12, Saccharomyces cerevisiae S288c, UniProt P53341)
ADRA1A: Alpha-1A adrenergic receptor (ADRA1A, Homo sapiens, UniProt P35348)

For `COc1cc(O)c2c(=O)cc(-c3ccccc3)oc2c1`, the inhibition was 2.12% (rep main protease; enzyme activity, inhibitor; 10 µM).
For `CCc1ccc(N2C(=O)/C(=C3/C(=O)N(C)c4ccc(Cl)cc43)NC2=S)cc1`, the inhibition was 62.1% (MAL12; enzyme activity, inhibitor, absorbance; 200 µM).
For `COc1cc(O)c2c(=O)c(OC)c(-c3ccccc3)oc2c1`, the inhibition was 3.04% (rep main protease; enzyme activity, inhibitor; 10 µM).
With `O=C(O)c1cc(O)c(O)c(O)c1` the kinact/KI was 205 M⁻¹ s⁻¹ (rep main protease; enzyme activity, inhibitor).
For `COc1ccc(-c2cc(=O)c3c(O)cc(OC)cc3o2)cc1`, the inhibition was 10.6% (rep main protease; enzyme activity, inhibitor; 100 µM).
The inhibition of `COc1cc2c(cc1OC)-c1c(OC)c(OC)cc3c1[C@H](C2)N(C)CC3` is reported as 82% (ADRA1A; ligand displacement, radioligand; 10 µM).
The inhibition of `CN1C(=S)N(c2ccccc2)C(=O)/C1=C1/C(=O)N(C)c2ccc(Cl)cc21` is reported as 54.2% (MAL12; enzyme activity, inhibitor, absorbance; 200 µM).
With `COc1cc2cc3c4c(cc(OC)c(OC)c4c2cc1OC)CCN3C` the inhibition was 19% (ADRA1A; ligand displacement, radioligand; 10 µM).
For `O=C(O[C@@H]1Cc2c(O)cc(O)cc2O[C@@H]1c1ccc(O)c(O)c1)c1cc(O)c(O)c(O)c1`, the kinact was 1.83e-05 s⁻¹ (rep main protease; enzyme activity, inhibitor).
`CC(C)CC(=O)OC[C@H]1O[C@@](C#N)(c2ccc3c(N)ncnn23)[C@H](O)[C@@H]1O` gave an inhibition of 3% (Histamine H2 receptor (HRH2, Homo sapiens, UniProt P25021); cell-free assay; 20 µM).
With `CN1CCC[C@H]1c1cccnc1` the inhibition was -6.17% (ADRA1A; ligand displacement; 50 µM).
`O=c1c(O)c(-c2ccc(O)cc2)oc2c(O)c(O)cc(O)c12` has a kinact/KI of 20.3 M⁻¹ s⁻¹ (rep main protease; enzyme activity, inhibitor).
`c1cncc([C@@H]2CCCN2)c1` gave an inhibition of -8.12% (ADRA1A; ligand displacement; 50 µM).
`C[C@H]1O[C@H](O[C@H]2[C@H](O)[C@@H](O)[C@@H](O[C@H]3[C@H](O)[C@@H](O)C(O)O[C@@H]3CO)O[C@@H]2CO)[C@H](O)[C@@H](O)[C@@H]1N[C@H]1C=C(CO)[C@@H](O)[C@H](O)[C@H]1O` (some centres unmarked) gave an inhibition of 63.9% (MAL12; enzyme activity, inhibitor, absorbance; 774.5 µM).
For `COc1cc(O)c2c(=O)c(OC)c(-c3ccc(OC)c(OC)c3)oc2c1`, the inhibition was 5.84% (rep main protease; enzyme activity, inhibitor; 10 µM).
`CN1C(=O)/C(=N\Nc2ncc(-c3cc4ccccc4oc3=O)s2)c2cc(Cl)ccc21` has an inhibition of 17.4% (MAL12; enzyme activity, inhibitor, absorbance; 25 µM).
With `[2H]c1c([2H])c([C@]2([2H])CCCN2C(=O)C(C)(C)Oc2ccc3cn[nH]c3c2)c([2H])c([2H])c1C([2H])([2H])[2H]` the remaining binding was 75% (Focal adhesion kinase 1 (PTK2, Homo sapiens, UniProt Q05397); binding, competition with immobilised ligand; 1 µM).
